Experiments:
[1] = system: NCI-H520; assay: In vitro cell growth inhibition of H520 cell line determined using non-radioactive cell proliferation assay at a dose of 100 uM; format: functional, Homo sapiens
Procedure, shortened: (§1)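 Tetrazolium-type colorimetric proliferation assay (CellTiter 96 AQueous, non-radioactive); cells treated at 10, 50 and 100 µM; read as percent cell survival. All points in quadruplicate. Vehicle control DMSO (0.20%); m-AMSA (20, 40 µM) as reference control.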

[2] = system: NCI-H520; assay: In vitro cell growth inhibition of H520 cell line determined using non-radioactive cell proliferation assay at a dose of 10 uM; format: functional, Homo sapiens; procedure, shortened: as §1
[3] = system: NCI-H520; assay: In vitro cell growth inhibition of H520 cell line determined using non-radioactive cell proliferation assay at a dose of 50 uM; format: functional, Homo sapiens; procedure, shortened: as §1
[4] = system: PC-3; assay: In vitro cell growth inhibition of PC3 cell line determined using non-radioactive cell proliferation assay at a dose of 100 uM; format: functional, Homo sapiens; procedure, shortened: as §1
[5] = system: PC-3; assay: In vitro cell growth inhibition of PC3 cell line determined using non-radioactive cell proliferation assay at a dose of 10 uM; format: functional, Homo sapiens; procedure, shortened: as §1
[6] = system: PC-3; assay: In vitro cell growth inhibition of PC3 cell line determined using non-radioactive cell proliferation assay at a dose of 50 uM; format: functional, Homo sapiens; procedure, shortened: as §1
[7] = system: NCI-H520; assay: In vitro cell growth inhibition of H520 cell line determined using Non-Radioactive Cell Proliferation Assay at a dose of 100 uM; format: functional, Homo sapiens; procedure, shortened: as §1
[8] = system: PC-3; assay: In vitro cell growth inhibition of PC3 cell line determined using Non-Radioactive Cell Proliferation Assay at a dose of 50 uM; format: functional, Homo sapiens; procedure, shortened: as §1
[9] = Inhibition of topo II-mediated DNA relaxation measured by topo II-mediated DNA relaxation assay; ++ indicates drug interaction with topo II; format: functional
Procedure, shortened: (§2)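 Relaxation of supercoiled plasmid pUC18 DNA (E. coli) by topo II (2.0 units per reaction) in Tris-Cl pH 8.0 buffer with KCl, MgCl2, ATP, DTT and BSA; 1 µL of 1 mM drug in 10% DMSO per 10 µL reaction, enzyme added last; 37 °C for 30-45 min. Stopped with sarkosyl buffer, chloroform/isoamyl alcohol extraction, 1% agarose gel, ethidium stain. Densitometric qualitative scoring; gels in triplicate.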

[10] = Inhibition of topo II-mediated DNA relaxation measured by topo II-mediated DNA relaxation assay; +++ indicates drug interaction with topo II; format: functional; procedure, shortened: as §2
[11] = Inhibition of topo II-mediated DNA relaxation measured by topo II-mediated DNA relaxation assay; ++++ indicates drug interaction with topo II; format: functional; procedure, shortened: as §2
[12] = Inhibition of topo II-mediated DNA relaxation measured by topo II-mediated DNA relaxation assay; - indicates drug does not interaction with topo II; format: functional; procedure, shortened: as §2
[13] = system: PC-3; assay: In vitro cell growth inhibition of PC3 cell line determined using Non-Radioactive Cell Proliferation Assay at a dose of 10 uM; format: functional, Homo sapiens; procedure, shortened: as §1

| SMILES | Cell survival [1] | Cell survival [2] | Cell survival [3] | Cell survival [4] | Cell survival [5] | Cell survival [6] | Cell survival [7] | Cell survival [8] | DNA relaxation [9] | DNA relaxation [10] | DNA relaxation [11] | DNA relaxation [12] | Cell survival [13] |
| --- | --- | --- | --- | --- | --- | --- | --- | --- | --- | --- | --- | --- | --- |
| COC(=O)[C@H]1CCCN1C(=O)[C@@H]1Cc2c([nH]c3ccccc23)[C@@H](c2cc(OC)c(O)c(OC)c2)N1 | 61% | 94.3% | 86.1% | 66.3% | 98% | 99.4% | – | – | – | – | – | – | – |
| COC(=O)[C@H](Cc1c[nH]c2ccccc12)NC(=O)[C@@H]1Cc2c([nH]c3ccccc23)[C@@H](c2cc(OC)c(O)c(OC)c2)N1 | – | 67.9% | 61.1% | 6.7% | 95.7% | – | 2.8% | 77% | – | – | – | – | – |
| COC(=O)[C@H](CC(C)C)NC(=O)[C@@H]1Cc2c([nH]c3ccccc23)[C@@H](c2cc(OC)c(O)c(OC)c2)N1 | – | 84% | 89.2% | 87.6% | >100% | – | 83.2% | 98.7% | – | – | – | – | – |
| COC(=O)[C@@H](CCCCN)NC(=O)[C@@H]1Cc2c([nH]c3ccccc23)[C@@H](c2cc(OC)c(O)c(OC)c2)N1 | – | 78.3% | 76.9% | >100% | >100% | – | 87.7% | >100% | drug interaction with topo II | – | – | – | – |
| COC(=O)[C@H](C)NC(=O)[C@@H]1Cc2c([nH]c3ccccc23)[C@@H](c2cc(OC)c(O)c(OC)c2)N1 | – | >100% | >100% | 95.8% | >100% | – | >100% | 96.6% | – | – | – | – | – |
| COC(=O)[C@H](Cc1ccc(O)cc1)NC(=O)[C@@H]1Cc2c([nH]c3ccccc23)[C@@H](c2cc(OC)c(O)c(OC)c2)N1 | – | >100% | >100% | 94.9% | >100% | – | 98.6% | 96.4% | – | – | – | – | – |
| COC(=O)[C@H](CCSC)NC(=O)[C@@H]1Cc2c([nH]c3ccccc23)[C@@H](c2cc(OC)c(O)c(OC)c2)N1 | – | 99.2% | 91.2% | 76.8% | 96.7% | – | 79.9% | 88.2% | – | – | – | – | – |
| COC(=O)[C@@H](CC(C)C)NC(=O)[C@@H]1Cc2c([nH]c3ccccc23)[C@@H](c2cc(OC)c(O)c(OC)c2)N1 | – | 85.2% | 84.3% | 99.4% | >100% | – | 80.6% | >100% | drug interaction with topo II | – | – | – | – |
| COC(=O)[C@H](NC(=O)[C@@H]1Cc2c([nH]c3ccccc23)[C@@H](c2cc(OC)c(O)c(OC)c2)N1)C(C)C | – | 90% | >100% | >100% | >100% | – | 98.3% | >100% | – | – | – | – | – |
| COC(=O)[C@@H](Cc1c[nH]c2ccccc12)NC(=O)[C@@H]1Cc2c([nH]c3ccccc23)[C@@H](c2cc(OC)c(O)c(OC)c2)N1 | – | >100% | 35.2% | 62.4% | >100% | – | 7.2% | 84.9% | – | drug interaction with topo II | – | – | – |
| COC(=O)[C@H](CO)NC(=O)[C@@H]1Cc2c([nH]c3ccccc23)[C@@H](c2cc(OC)c(O)c(OC)c2)N1 | – | 87% | 90% | >100% | 99.7% | – | 79.6% | 98.5% | – | – | – | – | – |
| COC(=O)[C@@H](C)NC(=O)[C@@H]1Cc2c([nH]c3ccccc23)[C@@H](c2cc(OC)c(O)c(OC)c2)N1 | – | >100% | >100% | >100% | 96.9% | – | >100% | >100% | drug interaction with topo II | – | – | – | – |
| COC(=O)[C@@H](Cc1ccc(O)cc1)NC(=O)[C@@H]1Cc2c([nH]c3ccccc23)[C@@H](c2cc(OC)c(O)c(OC)c2)N1 | – | >100% | 79% | 89.8% | 88.5% | – | 83.2% | >100% | – | – | – | – | – |
| COc1cc([C@@H]2c3[nH]c4ccccc4c3C[C@H]3C(=O)NCC(=O)N23)cc(OC)c1O | – | 91.6% | 69.2% | 86.6% | >100% | – | 51.9% | >100% | – | – | – | – | – |
| COC(=O)[C@@H](NC(=O)[C@@H]1Cc2c([nH]c3ccccc23)[C@@H](c2cc(OC)c(O)c(OC)c2)N1)c1ccccc1 | – | 82.7% | 89.9% | 64.5% | 88.5% | – | 86.8% | >100% | – | – | drug interaction with topo II | – | – |
| COC(=O)[C@@H](Cc1ccccc1)NC(=O)[C@@H]1Cc2c([nH]c3ccccc23)[C@@H](c2cc(OC)c(O)c(OC)c2)N1 | – | 77.6% | 33% | 63.6% | >100% | – | 6.7% | >100% | – | – | – | – | – |
| COc1cc([C@@H]2c3[nH]c4ccccc4c3C[C@H]3C(=O)N4CCC[C@H]4C(=O)N23)cc(OC)c1O | >100% | >100% | >100% | >100% | >100% | – | – | >100% | – | – | – | – | – |
| COC(=O)[C@H](CCCCN)NC(=O)[C@@H]1Cc2c([nH]c3ccccc23)[C@@H](c2cc(OC)c(O)c(OC)c2)N1 | – | 99.3% | >100% | 90.6% | 95.2% | – | >100% | 91.2% | – | – | – | – | – |
| COC(=O)[C@@H](NC(=O)[C@@H]1Cc2c([nH]c3ccccc23)[C@@H](c2cc(OC)c(O)c(OC)c2)N1)C(C)C | – | 87.6% | 85.4% | 95.3% | 91.9% | – | 93.6% | 93.1% | – | – | – | – | – |
| COC(=O)[C@@H]1CCCN1C(=O)[C@@H]1Cc2c([nH]c3ccccc23)[C@@H](c2cc(OC)c(O)c(OC)c2)N1 | – | 80.5% | 83.4% | >100% | 96.8% | – | 86.6% | 98.3% | – | – | – | drug does not interact with topo II | – |
| COc1cc([C@@H]2c3[nH]c4ccccc4c3C[C@H]3C(=O)N[C@H](C)C(=O)N23)cc(OC)c1O | – | 93.8% | 99.7% | 95.3% | 82.6% | – | 91.5% | 99.5% | – | – | – | – | – |
| COC(=O)[C@H](NC(=O)[C@@H]1Cc2c([nH]c3ccccc23)[C@@H](c2cc(OC)c(O)c(OC)c2)N1)c1ccccc1 | – | >100% | >100% | >100% | >100% | – | 99.2% | >100% | – | drug interaction with topo II | – | – | – |
| COC(=O)[C@H](Cc1ccccc1)NC(=O)[C@@H]1Cc2c([nH]c3ccccc23)[C@@H](c2cc(OC)c(O)c(OC)c2)N1 | – | 59.4% | 97.4% | 18% | – | – | 14.8% | 90.6% | – | – | – | – | 97.8% |
| COC(=O)[C@@H](CCSC)NC(=O)[C@@H]1Cc2c([nH]c3ccccc23)[C@@H](c2cc(OC)c(O)c(OC)c2)N1 | – | >100% | >100% | >100% | >100% | – | 89.6% | >100% | – | – | – | – | – |
| COC(=O)CNC(=O)[C@@H]1Cc2c([nH]c3ccccc23)[C@@H](c2cc(OC)c(O)c(OC)c2)N1 | – | >100% | >100% | 88.8% | 99.7% | – | >100% | >100% | – | – | – | – | – |

Reference: ChEMBL document CHEMBL1134055, “The synthesis of amino-acid functionalized beta-carbolines as topoisomerase II inhibitors” (2001)
